For orientation: IC50 means the midpoint of a concentration-inhibition curve. By inhibition is commonly meant the drop in the measured response relative to a control, in per cent. What is called Kd is the concentration at which binding is half-saturated. Low readings indicate tighter binding, high ones weaker binding.

SMILES strings stand for the structures. Values after ≈ are worked out from the molar mass of the structure shown.

The source of these data is ChEMBL document CHEMBL3046149, “Synthesis, fungicidal activity, and sterol 14α-demethylase binding interaction of 2-azolyl-3,4-dihydroquinazolines on Penicillium digitatum” (J Agric Food Chem, 2013).

Experiment [1] deals with Penicillium digitatum. Briefly: Fungicidal activity against Penicillium digitatum assessed as inhibition of mycelium measured after 48 hr. It counts as functional, organism-based. The method, boiled down: (§1)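 Poisoned-agar test on P. digitatum. Compounds in DMSO were mixed into molten agar at about 45–50 °C, at 1–50 μg/mL. Blank medium was the control. 5 mm plugs taken from the margins of actively growing mycelial colonies were placed at plate centres. Plates were run in triplicate at 26 °C in darkness. Colony diameter was read at 48 h; inhibition % = (control − treated diameter)/control diameter.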

The subject of experiment [2] is Penicillium digitatum. Description: Fungicidal activity against Penicillium digitatum assessed as inhibition of mycelium at 50 ug/ml measured after 48 hr. It counts as functional. In a few lines:
as §1

Experiment [3] has as its system Penicillium digitatum. Description: Fungicidal activity against Penicillium digitatum assessed as inhibition of mycelium at 1 ug/ml measured after 48 hr. The format is functional. The method, boiled down: as §1
Experiment [4] deals with Penicillium digitatum. Description: Fungicidal activity against Penicillium digitatum assessed as inhibition of mycelium at 25 ug/ml measured after 48 hr. It counts as functional. The method, boiled down:
as §1

Experiment [5] concerns Penicillium digitatum. Briefly: Fungicidal activity against Penicillium digitatum assessed as inhibition of mycelium at 10 ug/ml measured after 48 hr. The format is functional. The method, boiled down: as §1
Experiment [6] relates to Penicillium digitatum. Description: Fungicidal activity against Penicillium digitatum assessed as inhibition of mycelium at 5 ug/ml measured after 48 hr. It counts as functional. In a few lines: as §1
In experiment [7] the target is T1, P450 sterol 14-alpha-demethylase (Penicillium digitatum, UniProt E3SW77).
T1 sequence (E3SW77 whole entry): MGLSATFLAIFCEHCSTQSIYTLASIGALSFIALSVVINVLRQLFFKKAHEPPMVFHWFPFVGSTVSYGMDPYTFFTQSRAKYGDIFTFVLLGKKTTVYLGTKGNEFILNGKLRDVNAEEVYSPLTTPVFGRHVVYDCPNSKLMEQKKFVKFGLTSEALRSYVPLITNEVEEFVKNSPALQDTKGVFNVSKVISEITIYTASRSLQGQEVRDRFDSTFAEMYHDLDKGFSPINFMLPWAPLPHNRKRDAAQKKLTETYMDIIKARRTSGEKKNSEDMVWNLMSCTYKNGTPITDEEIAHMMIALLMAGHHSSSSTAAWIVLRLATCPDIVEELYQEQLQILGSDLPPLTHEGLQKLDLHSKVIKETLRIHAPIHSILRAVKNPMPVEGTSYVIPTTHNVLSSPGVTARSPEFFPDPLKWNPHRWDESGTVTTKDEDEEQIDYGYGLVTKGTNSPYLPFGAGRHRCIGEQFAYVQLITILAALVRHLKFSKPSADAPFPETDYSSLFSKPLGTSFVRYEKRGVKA
Briefly: Binding affinity to Penicillium digitatum CYP51. The method, boiled down: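 Recombinant His-tagged P. digitatum CYP51 from E. coli BL21(DE3), Ni-NTA purified, in 100 mM PBS pH 7.2. Difference spectra at 350−500 nm were recorded 1 min after adding compound at room temperature, with DMSO below 0.5%. Kd came from a Hanes−Woolf plot of [I] versus [I]/ΔA, using Amax from the saturated absorbance shift.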

Experiment [8] deals with Penicillium digitatum. Description: Antifungal activity against Penicillium digitatum assessed as growth inhibition.

In the case of `CC(=O)CC1c2ccccc2N=C(n2cncn2)N1C(C)C` (configuration not stated), the half-inhibitory concentration (IC50) in the experiment with Penicillium digitatum [1] was more than 50 mg/L. For the same molecule, in the experiment on Penicillium digitatum [2], the inhibition at 50 µg/mL stood at 10%.

With `CC(=O)CC1c2cc(Cl)ccc2N=C(n2cncn2)N1C(C)C` (configuration not stated), the IC50 in the experiment on Penicillium digitatum [1] is more than 50 mg/L. The inhibition at 50 µg/mL with Penicillium digitatum [2] stood at 17%.

Regarding `CC(C)(C)C(=O)C(Oc1ccc(Cl)cc1)n1cncn1` (configuration not stated) [TRIADIMEFON], the inhibition at 1 µg/mL in the experiment on Penicillium digitatum [3] is 0%. In addition, the inhibition at 50 µg/mL with Penicillium digitatum [2] amounted to 100%. For the same molecule, the inhibition at 25 µg/mL with Penicillium digitatum [4] worked out at 100%. The inhibition at 10 µg/mL in the experiment with Penicillium digitatum [5] amounted to 60%. Also, the inhibition at 5 µg/mL in the experiment with Penicillium digitatum [6] worked out at 27%.

Consider `CC(=O)CC1c2ccccc2N=C(n2ccnc2)N1c1ccccc1` (configuration not stated), for which the IC50 in the experiment on Penicillium digitatum [1] was 5.06 mg/L (≈ 15.3 µM). Also, in the experiment with Penicillium digitatum [3], the inhibition at 1 µg/mL worked out at 8%. For the same molecule, the inhibition at 50 µg/mL in the experiment on Penicillium digitatum [2] was 100%. In addition, the inhibition at 10 µg/mL in the experiment with Penicillium digitatum [5] stood at 61%. Further, the inhibition at 5 µg/mL in the experiment with Penicillium digitatum [6] was determined as 29%.

Regarding `CC(C)(C)C(=O)CC1c2ccccc2N=C(n2cncn2)N1c1ccccc1` (configuration not stated), in the experiment on Penicillium digitatum [1], the 50% inhibitory concentration (IC50) worked out at 90 mg/L (≈ 241 µM). Moreover, the inhibition at 1 µg/mL with Penicillium digitatum [3] stood at 0%. Besides, in the experiment with Penicillium digitatum [2], the inhibition at 50 µg/mL was found to be 35%. For the same molecule, the inhibition at 10 µg/mL in the experiment with Penicillium digitatum [5] is 15%. The inhibition at 5 µg/mL in the experiment on Penicillium digitatum [6] was found to be 8%.

For `CC(=O)CC1c2ccccc2N=C(n2cncn2)N1c1ccccc1` (configuration not stated), in the experiment on Penicillium digitatum [1], the IC50 is 129 mg/L (≈ 389 µM). In addition, in the experiment on Penicillium digitatum [3], the inhibition at 1 µg/mL is 0%. In addition, the inhibition at 50 µg/mL in the experiment on Penicillium digitatum [2] is 24%. For the same molecule, the inhibition at 10 µg/mL in the experiment with Penicillium digitatum [5] came to 11%. The inhibition at 5 µg/mL in the experiment with Penicillium digitatum [6] worked out at 0%.

Turning to `Cc1cccc(N2C(n3cncn3)=Nc3ccccc3C2CC(=O)C(C)(C)C)c1` (configuration not stated), the IC50 with Penicillium digitatum [1] amounted to 67.1 mg/L (≈ 173 µM). In the experiment with Penicillium digitatum [3], the inhibition at 1 µg/mL is 0%. The inhibition at 50 µg/mL with Penicillium digitatum [2] was found to be 40%. Besides, in the experiment on Penicillium digitatum [5], the inhibition at 10 µg/mL stood at 22%. In addition, the inhibition at 5 µg/mL in the experiment on Penicillium digitatum [6] stood at 8%.

The molecule `CC(=O)CC1c2cc(Cl)ccc2N=C(n2ccnc2)N1c1ccc(F)cc1` (configuration not stated) had a Kd in experiment [7] of 2.4 µM. In addition, the IC50 in the experiment on Penicillium digitatum [1] is 7.12 mg/L (≈ 18.6 µM); on Penicillium digitatum [8] it was 18.6 µM. In the experiment with Penicillium digitatum [3], the inhibition at 1 µg/mL turned out to be 9%. Also, the inhibition at 50 µg/mL in the experiment on Penicillium digitatum [2] came to 100%. Moreover, the inhibition at 25 µg/mL with Penicillium digitatum [4] was found to be 100%. Further, the inhibition at 10 µg/mL in the experiment on Penicillium digitatum [5] came to 64%. For the same molecule, in the experiment on Penicillium digitatum [6], the inhibition at 5 µg/mL was 21%.

Regarding `CC(=O)CC1c2ccccc2N=C(n2ccnc2)N1c1ccc(F)cc1` (configuration not stated), the Kd in experiment [7] is 0.976 µM. The IC50 with Penicillium digitatum [1] is 4.14 mg/L (≈ 11.9 µM); on Penicillium digitatum [8], 11.9 µM. The inhibition at 1 µg/mL in the experiment on Penicillium digitatum [3] is 9%. Further, in the experiment with Penicillium digitatum [2], the inhibition at 50 µg/mL stood at 100%. The inhibition at 25 µg/mL with Penicillium digitatum [4] was 100%. The inhibition at 10 µg/mL in the experiment on Penicillium digitatum [5] is 86%. Also, the inhibition at 5 µg/mL with Penicillium digitatum [6] was determined as 52%.

Regarding `CC(=O)CC1c2cc(Cl)ccc2N=C(n2cncn2)N1c1ccccc1` (configuration not stated), in the experiment on Penicillium digitatum [1], the IC50 is more than 50 mg/L. In addition, in the experiment with Penicillium digitatum [2], the inhibition at 50 µg/mL stood at 8%.

Consider `CC(=O)CC1c2ccccc2N=C(n2cncn2)N1c1ccc(F)cc1` (configuration not stated), for which the IC50 in the experiment on Penicillium digitatum [1] was more than 50 mg/L. Besides, the inhibition at 50 µg/mL in the experiment on Penicillium digitatum [2] was 14%.

Take `CC(=O)CC1c2ccccc2N=C(n2cncn2)N1c1cccc(C)c1` (configuration not stated): in the experiment on Penicillium digitatum [1], the IC50 came to 60.1 mg/L (≈ 174 µM). Besides, the inhibition at 1 µg/mL in the experiment with Penicillium digitatum [3] is 0%. For the same molecule, in the experiment on Penicillium digitatum [2], the inhibition at 50 µg/mL was 44%. Besides, the inhibition at 10 µg/mL with Penicillium digitatum [5] came out at 19%. Also, the inhibition at 5 µg/mL in the experiment on Penicillium digitatum [6] turned out to be 12%.

Regarding `CC(=O)CC1c2ccccc2N=C(n2ccnc2)N1C(C)C` (configuration not stated), in the experiment on Penicillium digitatum [1], the IC50 is 126 mg/L (≈ 425 µM). Moreover, in the experiment with Penicillium digitatum [3], the inhibition at 1 µg/mL worked out at 0%. The inhibition at 50 µg/mL in the experiment on Penicillium digitatum [2] was 28%. The inhibition at 10 µg/mL with Penicillium digitatum [5] was 15%. In addition, the inhibition at 5 µg/mL in the experiment on Penicillium digitatum [6] was determined as 4%.

In turn, `CCCCN1C(n2ccnc2)=Nc2ccccc2C1CC(C)=O` (configuration not stated) showed a Kd in experiment [7] of 13.3 µM. For the same molecule, the results for the IC50 in the experiment on Penicillium digitatum [1] and on Penicillium digitatum [8] were 15.6 mg/L (≈ 50.2 µM) and 50.2 µM, respectively. Besides, the inhibition at 1 µg/mL in the experiment on Penicillium digitatum [3] was determined as 5%. The inhibition at 50 µg/mL in the experiment on Penicillium digitatum [2] was determined as 100%. Also, in the experiment with Penicillium digitatum [4], the inhibition at 25 µg/mL came out at 57%. Besides, in the experiment with Penicillium digitatum [5], the inhibition at 10 µg/mL was determined as 29%. Besides, in the experiment on Penicillium digitatum [6], the inhibition at 5 µg/mL turned out to be 14%.

With `CC(=O)CC1c2ccccc2N=C(n2cncn2)N1c1ccc(Cl)cc1` (configuration not stated), the IC50 in the experiment with Penicillium digitatum [1] is more than 50 mg/L. Moreover, in the experiment with Penicillium digitatum [2], the inhibition at 50 µg/mL is 10%.

`CC(=O)CC1c2ccccc2N=C(n2ccnc2)N1c1ccc(Cl)cc1` (configuration not stated) showed a Kd in experiment [7] of 2.91 µM. Also, the IC50 in the experiment with Penicillium digitatum [1] is 10.4 mg/L (≈ 28.5 µM); at Penicillium digitatum [8], 28.5 µM. In the experiment on Penicillium digitatum [3], the inhibition at 1 µg/mL came to 0%. The inhibition at 50 µg/mL in the experiment on Penicillium digitatum [2] was 100%. In addition, the inhibition at 25 µg/mL in the experiment on Penicillium digitatum [4] was 100%. For the same molecule, in the experiment on Penicillium digitatum [5], the inhibition at 10 µg/mL was 35%. Further, the inhibition at 5 µg/mL with Penicillium digitatum [6] amounted to 14%.

Consider `CC(=O)CC1c2cc(Cl)ccc2N=C(n2ccnc2)N1C(C)C` (configuration not stated), for which the IC50 in the experiment with Penicillium digitatum [1] came out at 128 mg/L (≈ 387 µM). The inhibition at 1 µg/mL with Penicillium digitatum [3] came out at 0%. Further, the inhibition at 50 µg/mL in the experiment with Penicillium digitatum [2] is 30%. Also, in the experiment with Penicillium digitatum [5], the inhibition at 10 µg/mL stood at 12%. In the experiment on Penicillium digitatum [6], the inhibition at 5 µg/mL is 8%.
